# From PMC3992999 (Journal of chromatography. B, Analytical technologies in …, 2011)
# What was measured:
# sigma receptors = conditions: cited from earlier work
# [1] = pilot intravenous pharmacokinetic study in rats; assay type: in vivo; conditions: male, Sprague-Dawley, rat, plasma, 5 mg/kg
# In short: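 Six male Sprague-Dawley rats (180–200 g) with right jugular vein cannulas, fasted 12 h before and 4 h after dosing. Single 5 mg/kg i.v. bolus in saline (0.2 µm filtered) via cannula, flushed with heparinized saline. Plasma from centrifuged blood (10,000 × g, 20 min, 4 °C) held at −20 °C. Chloroform extraction with aripiprazole internal standard. HILIC UPLC/MS in SIR mode (m/z 390; IS 448). Mean ± SD, n = 6.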
# [2] = stability of CM156 in rat plasma QC samples under various storage conditions; assay type: in vitro ADME; conditions: for stability in rat plasma: 10, 400 and 3000 ng/mL
# In short: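 Blank rat plasma was spiked to QC levels of 10, 400 and 3000 ng/mL, six replicates each. Conditions were three freeze–thaw cycles (−20 °C 24 h, thaw at room temperature, refreeze 12–24 h), room temperature for 12 h, −20 °C for 1 month, and autosampler reinjection after 24 h at 25 °C. Samples were chloroform-extracted with aripiprazole internal standard, analysed by UPLC/MS, and compared with fresh QCs.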
# [3] = stability of stock solutions; assay type: physicochemical
# sigma-1 receptors = conditions: sigma-1 and sigma-2 in the nanomolar and subnanomolar range; cited from earlier work
# sigma-2 receptors = conditions: sigma-1 and sigma-2 in the nanomolar and subnanomolar range; cited from earlier work
# [4] = system: cocaine induced behaviors; conditions: cited from earlier work
# effects of cocaine = conditions: cited from earlier work
# [5] = rat plasma, long term for 30 days (−20 °C), spiked 10 ng/mL
# [6] = rat plasma, long term for 30 days (−20 °C), spiked 400 ng/mL
# [7] = rat plasma, short term for 12 h (25 °C), spiked 10 ng/mL
# [8] = rat plasma, short term for 12 h (25 °C), spiked 400 ng/mL
# [9] = rat plasma, three freeze thaw cycles, spiked 400 ng/mL
# [10] = rat plasma, three freeze thaw cycles, spiked 3000 ng/mL
# [11] = reconstituted samples, auto sampler for 24 h (25 °C), spiked 10 ng/mL
# [12] = reconstituted samples, auto sampler for 24 h (25 °C), spiked 400 ng/mL
# [13] = reconstituted samples, auto sampler for 24 h (25 °C), spiked 3000 ng/mL
compound,measurement,setting,value
COC(=O)[C@H]1[C@@H](OC(=O)c2ccccc2)C[C@@H]2CC[C@H]1N2C [cocaine],affinity for sigma receptors,sigma receptors,about 2 µm
"S=c1sc2ccccc2n1CCCCN1CCN(C2CCCCC2)CC1 [CM156, 3-(4-(4-cyclohexylpiperazin-1-yl)butyl)benzo[d]thiazole-2(3H)-thione]",AUC(0-inf),[1],802 ng·h/mL
same,Cmax,[1],1300 ± 200 ng/mL
same,MRT,[1],1.5 h
same,Vd,[1],9.6 ± 1.4 L/kg
same,clearance,[1],103 mL/min/kg
same,half-life,"[1]; Elimination half-life (t1/2), rats, single intravenous dose of 5 mg/kg, n = 6, mean ± SD",1.1 ± 0.4 h
same,stability in rat plasma,[2]; during three freeze/thaw cycles,stable
same,Measured concentration,[2]; [5],11.2 ± 0.9 ng/mL
same,RE (relative error),[2]; [5],12.8%
same,Measured concentration,[2]; [6],394.8 ± 17.8 ng/mL
same,RE (relative error),[2]; [6],−1.3%
same,Measured concentration,"[2]; rat plasma, long term for 30 days (−20 °C), spiked 3000 ng/mL",2879.4 ± 243.1 ng/mL
same,Measured concentration,[2]; [7],8.6 ± 0.7 ng/mL
same,RE (relative error),[2]; [7],−12.3%
same,Measured concentration,[2]; [8],403.6 ± 9.2 ng/mL
same,RE (relative error),[2]; [8],2.3%
same,Measured concentration,"[2]; rat plasma, short term for 12 h (25 °C), spiked 3000 ng/mL",2879.4 ± 145.2 ng/mL
same,Measured concentration,"[2]; rat plasma, three freeze thaw cycles, spiked 10 ng/mL",9.2 ± 1.1 ng/mL
same,Measured concentration,[2]; [9],406.4 ± 8.8 ng/mL
same,RE (relative error),[2]; [9],1.6%
same,Measured concentration,[2]; [10],2879.4 ± 209.8 ng/mL
same,RE (relative error),[2]; [10],−4.0%
same,Measured concentration,[2]; [11],10.0 ± 0.2 ng/mL
same,RE (relative error),[2]; [11],2.2%
same,Measured concentration,[2]; [12],404.4 ± 4.7 ng/mL
same,RE (relative error),[2]; [12],1.1%
same,Measured concentration,[2]; [13],2901.1 ± 59.2 ng/mL
same,RE (relative error),[2]; [13],−3.3%
same,stability in rat plasma,[2]; stored at room temperature for 12 h,stable
same,stability in rat plasma,[2]; stored at −20 °C for 1 month,stable
same,stability in reconstituted samples,[2]; stored for 24 h in the autosampler at 25 °C,stable
same,stock solution stability,[3]; one week at −20 °C,stable
same,time stock solution is stable,[3]; room temperature,at least 6 h
same,affinity for sigma-1 receptors,sigma-1 receptors,high affinity
same,affinity for sigma-2 receptors,sigma-2 receptors,high affinity
same,cocaine induced place conditioning behaviors,[4],significantly attenuate
same,expression of cocaine induced behavioral sensitization,[4],significantly attenuate
CN(CCc1ccc(Cl)c(Cl)c1)CCN1CCCC1 [BD 1008],convulsions of cocaine,effects of cocaine,attenuation
same,locomotor stimulant effects of cocaine,effects of cocaine,blockade
same,rewarding effects of cocaine,effects of cocaine,attenuation
